The text below walks through data of ChEMBL document CHEMBL3352174, “Identification of a New RXRα Antagonist Targeting the Coregulator-Binding Site” (ACS Med Chem Lett, 2014).

The target in assay [1] is T1, Retinoic acid receptor RXR-alpha (Homo sapiens) (UniProt P19793).
T1 sequence (whole entry): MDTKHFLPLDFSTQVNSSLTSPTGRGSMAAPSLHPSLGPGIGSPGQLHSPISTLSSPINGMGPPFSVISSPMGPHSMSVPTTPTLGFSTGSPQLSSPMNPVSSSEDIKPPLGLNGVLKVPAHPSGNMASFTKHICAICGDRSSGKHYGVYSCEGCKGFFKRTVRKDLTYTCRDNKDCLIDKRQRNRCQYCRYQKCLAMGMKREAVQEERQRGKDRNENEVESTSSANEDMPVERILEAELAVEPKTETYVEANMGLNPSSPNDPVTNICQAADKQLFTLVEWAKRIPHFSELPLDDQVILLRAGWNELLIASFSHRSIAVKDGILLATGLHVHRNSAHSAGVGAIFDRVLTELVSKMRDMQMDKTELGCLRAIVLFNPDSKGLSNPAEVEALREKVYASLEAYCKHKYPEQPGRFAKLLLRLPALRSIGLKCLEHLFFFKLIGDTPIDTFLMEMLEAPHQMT
The experiment in a line: Antagonist activity against RXRalpha in human colon cancer cells assessed as inhibition of AKT phosphorylation at 5 and 10 uM after 24 hrs by Western blotting method. In kind it is cell-based. Particulars: Cancer cell lines.

Assay [2] relates to A549. The experiment in a line: Induction of apoptosis in human A549 cells assessed as PARP cleavage at 5 and 10 uM by immunoblotting method. In kind it is functional, cell-based. The procedure, abridged:
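A549 or HepG2 cells were treated with compound for 24 h, with or without subsequent TNFα (20 ng/mL) for 30 min. Lysates were immunoblotted for PARP cleavage as the apoptosis marker. One of three to five similar experiments shown.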

The subject of assay [3] is MCF7. The experiment in a line: Growth inhibition of tRXRalpha stably expressing human MCF7 cells at 2 to 10 uM after 48 hrs by MTT assay. In kind it is functional, cell-based. Background: Formazan colour is commonly taken as a measure of viable cells.
In assay [4] the target is T1, Retinoic acid receptor RXR-alpha (Homo sapiens). The experiment in a line: Antagonist activity against Myc-tagged RXRalpha ligand binding domain (unknown origin) expressed in human MCF7 cells assessed as inhibition of 9-cis-RA-induced receptor transactivation at 10 uM after 18 hrs by luciferase reporter gene based mammalian one-hybrid assay. In kind it is cell-based. The gist of the method: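 MCF-7 cells co-transfected with pG5-Luc reporter and pBind-RXRα-LBD. […] Read-out was dual-luciferase, with firefly normalized to Renilla for transfection efficiency. Single-concentration tests used 10 μM. Mean ± SD.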
(Reporter assays use an easily measured gene product as a stand-in for the process of interest.)

The target of assay [5] is Nuclear receptor subfamily 4immunitygroup A member 1 (Homo sapiens) (UniProt P22736). The experiment in a line: Antagonist activity against Nur77 ligand binding domain (unknown origin) expressed in human MCF7 cells assessed as inhibition of all-trans-RA-induced receptor transactivation at 10 uM after 18 hrs by luciferase reporter gene based mammalian one-hybrid assay. In kind it is cell-based. The procedure, abridged:
(§1)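 MCF-7 cells co-transfected with pG5-Luc and the pBind-LBD fusion: Nur77, RARγ or ER. Agonists were all-trans-RA 10⁻⁷ M for RARγ and Nur77, and propyl pyrazole triol 10 μM for ER. Compound at 10 μM for 18 h. Dual-luciferase read-out normalized to Renilla. Mean ± SD.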

Assay [6] deals with T2, Retinoic acid receptor gamma (Homo sapiens) (UniProt P13631).
T2 sequence (whole entry): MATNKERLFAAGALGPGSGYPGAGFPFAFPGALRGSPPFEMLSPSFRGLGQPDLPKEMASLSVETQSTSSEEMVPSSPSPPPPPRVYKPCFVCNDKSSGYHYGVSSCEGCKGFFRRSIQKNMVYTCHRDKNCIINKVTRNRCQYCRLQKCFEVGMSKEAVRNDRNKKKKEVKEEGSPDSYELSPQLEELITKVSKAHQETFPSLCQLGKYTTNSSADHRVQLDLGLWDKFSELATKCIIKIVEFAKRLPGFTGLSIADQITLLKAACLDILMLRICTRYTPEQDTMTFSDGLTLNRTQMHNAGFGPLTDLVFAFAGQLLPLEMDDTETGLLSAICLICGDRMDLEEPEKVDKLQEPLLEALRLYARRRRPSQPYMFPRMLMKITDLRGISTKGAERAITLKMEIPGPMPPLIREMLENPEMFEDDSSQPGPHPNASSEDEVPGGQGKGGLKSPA
Description: Antagonist activity against RARgamma ligand binding domain (unknown origin) expressed in human MCF7 cells assessed as inhibition of ATRA-induced receptor transactivation at 10 uM after 18 hrs by luciferase reporter gene based mammalian one-hybrid assay. In kind it is cell-based. The procedure, abridged:
as §1

Assay [7] concerns the target Retinoic acid receptor alpha/Retinoid X receptor alpha (Homo sapiens) (UniProt P10276+P19793). Description: Antagonist activity against RXRalpha/RARalpha ligand binding domain (unknown origin) expressed in human HEK293T cells assessed as inhibition of 9-cis-RA/T09-induced receptor transactivation at 2 and 10 uM after 18 hrs by luciferase reporter gene based mammalian one-hybrid assay. In kind it is cell-based. Particulars: HEK-293T.

Assay [8] concerns the target T3, Retinoic acid receptor RXR-gamma (Homo sapiens) (UniProt P48443).
T3 sequence (whole entry): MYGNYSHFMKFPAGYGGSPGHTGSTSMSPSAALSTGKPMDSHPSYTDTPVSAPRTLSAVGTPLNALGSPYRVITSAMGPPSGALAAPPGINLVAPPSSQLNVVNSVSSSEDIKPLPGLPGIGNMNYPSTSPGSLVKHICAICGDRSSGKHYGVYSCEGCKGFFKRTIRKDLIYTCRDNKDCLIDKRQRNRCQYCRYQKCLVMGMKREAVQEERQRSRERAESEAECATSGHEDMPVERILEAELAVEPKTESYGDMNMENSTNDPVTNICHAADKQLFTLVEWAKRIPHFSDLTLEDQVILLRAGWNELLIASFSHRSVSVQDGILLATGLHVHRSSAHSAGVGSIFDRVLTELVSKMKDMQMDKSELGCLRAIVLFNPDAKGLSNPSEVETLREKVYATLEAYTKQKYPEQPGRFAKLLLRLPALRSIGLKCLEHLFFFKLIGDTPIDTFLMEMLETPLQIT
The experiment in a line: Antagonist activity against RXRgamma ligand binding domain (unknown origin) expressed in human HEK293T cells assessed as inhibition of 9-cis-RA-induced receptor transactivation at 2 and 10 uM after 18 hrs by luciferase reporter gene based mammalian one-hybrid assay. In kind it is cell-based. The note with it: HEK-293T.

For assay [9], the target named is T1, Retinoic acid receptor RXR-alpha (Homo sapiens). Description: Antagonist activity against RXRalpha in TNFalpha-stimulated human HepG2 cells assessed as inhibition of AKT phosphorylation at 5 and 10 uM pre-treated for 24 hrs before TNFalpha addition by Western blotting method. In kind it is cell-based. The gist of the method: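 A549 or HepG2 cells were exposed to compound for 24 h, then with or without TNFα (20 ng/mL) for 30 min more. Lysates were immunoblotted for AKT activation. One of three to five similar experiments shown.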
In general terms: A western blot detects proteins with antibodies after separation by electrophoresis.

The source made the active and inactive calls. No cut-off for these calls is given here.

Chain of Nuclear receptor subfamily 4immunitygroup A member 1 (Homo sapiens) (P22736 whole entry, the tested form may be a part): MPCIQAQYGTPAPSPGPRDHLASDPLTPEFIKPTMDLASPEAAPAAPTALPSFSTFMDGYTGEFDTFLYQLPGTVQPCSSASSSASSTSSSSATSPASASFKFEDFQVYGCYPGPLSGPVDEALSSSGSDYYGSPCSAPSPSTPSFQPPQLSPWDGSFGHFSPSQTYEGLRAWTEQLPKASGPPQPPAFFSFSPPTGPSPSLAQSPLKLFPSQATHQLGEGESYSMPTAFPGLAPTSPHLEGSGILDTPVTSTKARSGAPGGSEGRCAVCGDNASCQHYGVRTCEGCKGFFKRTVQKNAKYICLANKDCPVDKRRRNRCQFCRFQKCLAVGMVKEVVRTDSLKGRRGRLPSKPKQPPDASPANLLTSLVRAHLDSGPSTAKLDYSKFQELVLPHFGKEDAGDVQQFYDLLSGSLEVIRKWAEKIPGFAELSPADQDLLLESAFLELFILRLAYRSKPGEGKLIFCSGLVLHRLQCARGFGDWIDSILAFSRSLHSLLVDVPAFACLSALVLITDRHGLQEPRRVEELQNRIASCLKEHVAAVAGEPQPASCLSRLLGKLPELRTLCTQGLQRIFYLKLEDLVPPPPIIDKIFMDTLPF

Regarding `Cc1cc(=O)oc2c(/C=N/NC(=O)CSc3nc4ccccc4s3)c(O)ccc12`, the inhibition entry in assay [1], in [4], in assay [6], in assay [8] and in assay [9] was “Active” in each case. For the same molecule, the outcome in assay [2] was Active. Moreover, the “growth inhibition (GI)” value in assay [3] is “Active”. The inhibition entry in assay [5] and in [7] was “inactive” throughout.
